Measured values published in ChEMBL document CHEMBL1122391, “2-benzazepines. 6. Synthesis and pharmacological properties of the metabolites of 9-chloro-7-(2-chlorophenyl)-5H-pyrimido[5,4-d] [2]benzazepine” (J Med Chem, 1983).

What was measured:
[1] = target: GABA-A receptor; anion channel; experiment: Displacement of [3H]diazepam binding in rat brain membranes; format: cell membranes
Mus musculus [2] = experiment: Effective dose required to prevent convulsions in mice after iv administration of 70 mg/kg of metrazole compound in antipentylene tetrazole test; format: functional
How it was run: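 Male CF-1 mice, 50–54 days old, tested by a modified Everett–Richards method. Metrazole 70 mg/kg is given iv, and convulsions are scored.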

Mus musculus [3] = species on record: Mus musculus; experiment: Effective dose required for […] in mice in rotarod test; format: functional

SMILES	IC50 [1] [nM]	ED50 (Mus musculus [2]) [mg/kg]	ED50 (Mus musculus [3]) [mg/kg]
Clc1ccc2c(c1)C(c1ccccc1Cl)=NCc1cncnc1-2	1.7	0.59	1.4
OC1N=C(c2ccccc2Cl)c2cc(Cl)ccc2-c2ncncc21 (centres undefined)	6.4	0.74	4.8
Oc1ccc(C2=NCc3cncnc3-c3ccc(Cl)cc32)c(Cl)c1	100	> 100	> 1000
[O-][n+]1cnc2c(c1)CN=C(c1ccccc1Cl)c1cc(Cl)ccc1-2	1.25	0.65	4.9
CN1C(=O)CN=C(c2ccccc2)c2cc(Cl)ccc21 [DIAZEPAM]		1.4	2.6
